Active and inactive are the calls of the source.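 The calls were made as follows, unless noted: active = inhibition of the reporter signal at or above 50%; inactive = inhibition below 50%.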
Tests used:
[1] = inhibitors of TNFa-induced NFkB p65 translocation, primary screen, imaging, HUVEC, MLSMR starter and 10KST1 sets (AID 438;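 active = inhibition above 20% together with a positive visual image hit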;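 also: compound added about 3h40 before a 20 min TNFalpha stimulation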;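 as to inhibition: signal is the nuclear over cytoplasmic p65 intensity ratio per well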); conditions: HUVEC TNFa-induced p65 nuclear translocation; cell count: measured here: nuclei count (cytotoxicity indicator), at 2.08 µM; inhibition: at 2 µM, stronger effect = higher value, 0% TNFa-plus-vehicle, 100% no-TNFa wells
[2] = inhibitors of mutant huntingtin aggregation, primary screen, imaging, exon1htt(103Q)mCFP cells, high-content imaging (AID 483;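 active = visual image review flags a hit and inhibition of aggregation exceeds 20%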;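 also: compound exposure lasted 3 days before fixation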;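 as to nuclei count: percent of the per-plate median nuclei count of sample wells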); conditions: exon1htt(103Q)mCFP cell line, aggregate imaging, at 2 µM; inhibition of aggregation: stronger effect = higher value; nuclei count: measured here: cell count, toxicity
[3] = inhibitors of E-selectin induction by TNFa, primary screen, imaging, HUVEC, immunofluorescence, MLSMR starter and 10KST1 sets (AID 487;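 active = visually confirmed hit in the image check and inhibition above 20%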;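 as to inhibition: signal is fraction of cell area covered by stained E-selectin grains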;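 as to nuclei count: 100% = median nuclei count of all wells on the same plate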); conditions: HUVEC TNFalpha-induced E-selectin immunofluorescence imaging, at 2 µM; inhibition: stronger effect = higher value; nuclei count: measured here: cell number, toxicity
[4] = target: Voltage-gated potassium channel subunit beta-2 (Rattus norvegicus) (UniProt P62483); assay: KvBeta enzyme negative modulators, primary screen, biochemical, NADPH fluorescence (AID 622;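 active = fluorescence slope higher than the sample average by over 3 SD, cut at about -0.22 in these data, passing the limit was not always enough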;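 also: slope of raw intensity against log time taken from 70 to 1610 s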); conditions: recombinant KvBeta, 4-cyanobenzaldehyde reduction, at 10 µM, stronger effect = higher value
[5] = target: Voltage-gated potassium channel subunit beta-2 (Rattus norvegicus) (UniProt P62483); assay: KvBeta positive modulators, primary screen, biochemical, NADPH fluorescence (AID 623;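 active = NADPH fluorescence slope more negative than the mean of all samples by about 3 SD, 99.7% confidence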;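 also: fluorescence intensity change per second fitted from 20 to 320 s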); conditions: Recombinant KvBeta, NADPH fluorescence decrease slope, 10 min; at 10 µM; stronger effect = lower value
[6] = target: Alpha-2C adrenergic receptor (Homo sapiens) (UniProt P18825); assay: modulators of alpha2C/GIRK thallium flux, primary screen, cell-based, HEK293 alpha2C/GIRK1/2 (AID 624;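 active = fluorescence slope after compound addition differing from the mean of all screened samples at 99.7% confidence, in either direction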;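 also: slope of fluorescence ratio to pre-addition baseline per second over 15 to 24 s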); conditions: thallium flux BTC fluorescence, at 10 µM, actives lie on both sides
[7] = inhibitors of larval lipid processing in zebrafish, primary screen, whole organism, PED6 fluorescence, gall bladder and intestine (AID 686;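 active = a full or partial loss of lipid-probe fluorescence in the fish gall bladder, intestine or both, judged by eye; inactive = no fluorescence loss, or compound toxic to the fish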;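 also: larvae 5 to 7 days old with five fish per well; signal comes from phospholipase A2 cleavage of quenched PED6 carried via bile; overnight exposure to compound and PED6 before scoring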); conditions: Zebrafish larvae PED6 lipid processing, fluorescence scoring; screened at 20 µM (by protocol)
Summary of the method: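 Test system – live zebrafish larvae aged 5-7 days, whole organism · Buffer or medium – E3 fish medium · Reagent – quenched phospholipase substrate PED6, 100 nM final, ingested by larvae · Doses – 20 µM single dose · Incubation – overnight compound and PED6 incubation · Technique – visual fluorescence microscopy scoring of gall bladder, gut · Read-out basis – visual per-well fluorescence inhibition score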

[8] = inhibitors of Sendai virus-induced IRF3 signaling, primary screen, TLR/RLR signaling modifier project, cell-based, Sendai virus stimulus, luciferase, 10K MLSCN set (AID 602276;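 active = inhibition at or above 50% at 10 µM; inactive = inhibition below 50%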;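 also: firefly luciferase from ISG56 promoter only with Renilla not read in this screen; 0% = Sendai virus plus DMSO and 100% = medium plus DMSO without virus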); conditions: HEK293 RL24 IRF3 luciferase reporter, at 10 µM, stronger effect = higher value
[9] = inhibitors of poly I:C-induced TLR3 signaling, primary screen, cell-based, poly I:C stimulus, luciferase, 10K MLSCN set (AID 602277); conditions: HEK293-TLR3 RL24 IRF3 luciferase reporter, at 10 µM, stronger effect = higher value

Sequence of Alpha-2C adrenergic receptor (Homo sapiens) (P18825 whole entry, looked up): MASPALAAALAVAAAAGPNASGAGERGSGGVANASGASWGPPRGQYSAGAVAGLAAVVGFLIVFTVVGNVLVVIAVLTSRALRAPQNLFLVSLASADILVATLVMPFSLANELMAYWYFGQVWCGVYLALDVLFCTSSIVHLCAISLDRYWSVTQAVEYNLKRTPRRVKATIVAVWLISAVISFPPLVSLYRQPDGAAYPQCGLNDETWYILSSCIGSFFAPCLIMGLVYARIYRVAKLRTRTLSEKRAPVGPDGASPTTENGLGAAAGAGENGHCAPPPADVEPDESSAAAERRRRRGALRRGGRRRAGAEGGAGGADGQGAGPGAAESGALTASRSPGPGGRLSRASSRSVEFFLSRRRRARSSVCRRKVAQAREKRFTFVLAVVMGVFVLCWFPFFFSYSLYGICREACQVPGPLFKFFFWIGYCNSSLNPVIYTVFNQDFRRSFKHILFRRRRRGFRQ
Sequence of Voltage-gated potassium channel subunit beta-2 (Rattus norvegicus) (P62483 whole entry, looked up): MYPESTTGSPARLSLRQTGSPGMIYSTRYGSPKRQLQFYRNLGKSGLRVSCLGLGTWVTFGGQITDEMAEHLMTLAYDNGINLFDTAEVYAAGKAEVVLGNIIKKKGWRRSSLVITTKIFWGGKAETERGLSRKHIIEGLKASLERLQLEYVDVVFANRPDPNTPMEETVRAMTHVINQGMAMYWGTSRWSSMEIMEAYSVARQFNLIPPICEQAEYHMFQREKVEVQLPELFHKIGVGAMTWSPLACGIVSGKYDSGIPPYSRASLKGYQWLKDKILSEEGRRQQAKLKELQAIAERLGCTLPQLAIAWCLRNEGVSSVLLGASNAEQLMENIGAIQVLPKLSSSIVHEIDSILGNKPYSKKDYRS

SMILES	cell count [1]	inhibition [1]	inhibition of aggregation [2]	nuclei count [2] [%]	inhibition [3]	nuclei count [3] [%]	fluorescence slope [4]	NADPH fluorescence slope [5]	slope [6]	outcome [7]	inhibition [8]	inhibition [9]
COC(=O)c1c(NC(=O)CCc2ccc(C)o2)sc(C)c1C	568	6.6% (inactive)	7.9% (inactive)	79.4	-69.4% (inactive)	91	-0.294 (inactive)	-1.6e-05 (inactive)	0.00498 (inactive)	inactive	15.7% (inactive)	31.1% (inactive)
CCn1cnc2sc(C(=O)Nc3ccc4c(c3)OCO4)c(C)c2c1=O	473	-14.7% (inactive)	7.4% (inactive)	102	-47.6% (inactive)	90.6	-0.361 (inactive)	-7e-05 (inactive)	0.00678 (inactive)	inactive	-47.3% (inactive)	-111% (inactive)
CC(C)CC(c1nnnn1C(C)(C)C)N1CCN(C2CCCC2)CC1 (centres undefined)	487	7.1% (inactive)	-11.7% (inactive)	98.2	-5.6% (inactive)	109	-0.33 (inactive)	-6.5e-05 (inactive)	0.00477 (inactive)	inactive	5.92% (inactive)	13.5% (inactive)
COc1ccc(CSCCN)cc1Cl	431	-3.8% (inactive)	-22.4% (inactive)	104	27.2% (inactive)	107	-0.4 (inactive)	-9.7e-05 (inactive)	0.00556 (inactive)	inactive	-7.54% (inactive)	-8.95% (inactive)
COc1ccc(C/C(O)=C(\C#N)c2nc3ccccc3s2)cc1	783	-1.1% (inactive)	2.2% (inactive)	98.5	-15.3% (inactive)	111	-0.378 (inactive)	-3.1e-05 (inactive)	0.0036 (inactive)	inactive; toxic	0.322% (inactive)	6.03% (inactive)
CC(NC(=O)NC12CC3CC(CC(C3)C1)C2)C1CCCO1 (centres undefined)	356	2.9% (inactive)	0.8% (inactive)	80.4	1.7% (inactive)	87.1	-0.439 (inactive)	-2.2e-05 (inactive)	0.00592 (inactive)	inactive	15.3% (inactive)	8.29% (inactive)
COc1ccc(S(=O)(=O)NCCCN2CCOCC2)c2ccccc12	674	-3.5% (inactive)	-7.8% (inactive)	102	-82.6% (inactive)	100	-0.356 (inactive)	-3.4e-05 (inactive)	0.00569 (inactive)	inactive	14.4% (inactive)	19.6% (inactive)
CC1(C)C2CCC1(C)C(OC(=O)CSc1nc(N)cc(=O)[nH]1)C2 (centres undefined)	473	6.5% (inactive)	4% (inactive)	103	-343% (inactive)	136	-0.367 (inactive)	-4.6e-05 (inactive)	0.00448 (inactive)	inactive	3.84% (inactive)	8.04% (inactive)
c1ccc(-c2nc3cnccn3c2Nc2ccc3c(c2)OCCO3)cc1	606	-36.1% (inactive)	11.9% (inactive)	101	-20.7% (inactive)	110	-0.202 (inactive)	-6.7e-06 (inactive)	0.00431 (inactive)	inactive	8.91% (inactive)	11.5% (inactive)
Cc1ccc2c(C(=O)CN3CCSCC3)c(C)[nH]c2c1	634	4.8% (inactive)	-7.9% (inactive)	106	2.2% (inactive)	104	-0.386 (inactive)	-8.2e-05 (inactive)	0.00551 (inactive)	inactive	-12.6% (inactive)	-12.9% (inactive)
COC(=O)Nc1sccc1C(=O)Nc1sccc1C(=O)OC	330	-0.2% (inactive)	23.3% (inactive)	96.8	17.9% (inactive)	95.9	-0.431 (inactive)	-3.4e-05 (inactive)	0.00336 (inactive)	inactive	1.3% (inactive)	-4.09% (inactive)
CN(C)C(=O)CSc1nnc2sc3ccccc3n12	388	-9.2% (inactive)	-15.4% (inactive)	105	-32.3% (inactive)	102	-0.438 (inactive)	-2.4e-05 (inactive)	0.00511 (inactive)	inactive	15.9% (inactive)	23.7% (inactive)
Cc1nonc1NC(=O)c1ccccc1Br	620	9.6% (inactive)	28.1% (inactive)	96.4	52.4% (inactive)	60	-0.346 (inactive)	-5.8e-05 (inactive)	0.00524 (inactive)	inactive	12% (inactive)	22.4% (inactive)
CCOC(=O)c1cc(-c2ccccc2)sc1N	389	-0.7% (inactive)	3.4% (inactive)	102	-104% (inactive)	107	-0.351 (inactive)	-2e-05 (inactive)	0.0052 (inactive)	inactive	-40.8% (inactive)	-102% (inactive)
CCOC(=O)Cc1csc(NC(=O)c2cccc(OC)c2)n1	395	5.8% (inactive)	-28.7% (inactive)	97	-15.2% (inactive)	113	-0.459 (inactive)	-3.2e-05 (inactive)	0.00478 (inactive)	inactive	4.13% (inactive)	-6.24% (inactive)
COc1ccc2c3c(c(=O)oc2c1OCC(N)=O)CCCC3	609	-3.8% (inactive)	-17.4% (inactive)	111	-29.2% (inactive)	102	-0.0534 (active)	-8.5e-06 (inactive)	0.00487 (inactive)	inactive	14% (inactive)	2.31% (inactive)
C=CCn1c(SCC(=O)Nc2ccc3c(c2)OCO3)nc2ccccc2c1=O	388	-0.4% (inactive)	1.9% (inactive)	96.8	37.8% (inactive)	90.6	-0.429 (inactive)	-3.8e-05 (inactive)	0.00549 (inactive)	inactive	15.8% (inactive)	14.8% (inactive)
Cc1ccc(S(=O)(=O)NCC(c2cccnc2)N(C)C)cc1 (centres undefined)	453	-1.9% (inactive)	2.5% (inactive)	106	-33.6% (inactive)	127	-0.464 (inactive)	-9.5e-06 (inactive)	0.00528 (inactive)	inactive	7.09% (inactive)	15.6% (inactive)
CC1(C)CC(=O)C(C=NC(CCC(N)=O)C(=O)O)=C(O)C1 (centres undefined)	520	-22.3% (inactive)	-15.6% (inactive)	113	54.4% (active)	93.1	-0.382 (inactive)	-1e-05 (inactive)	0.00504 (inactive)	inactive	13.3% (inactive)	13.8% (inactive)
CCOC(=O)N1CCC(NC(=O)Cn2cc3c(n2)CCC(C)C3)CC1 (centres undefined)	420	-11.9% (inactive)	0.7% (inactive)	108	-5.4% (inactive)	101	-0.479 (inactive)	1.7e-05 (inactive)	0.0047 (inactive)	inactive	-10.4% (inactive)	-9.33% (inactive)
Cc1nc(-c2ccccc2)sc1C(N)=O	424	4.7% (inactive)	25.4% (inactive)	104	-40.1% (inactive)	117	-0.524 (inactive)	1.6e-05 (inactive)	0.0052 (inactive)	inactive	-21.5% (inactive)	-49.1% (inactive)
CC1Cc2ccccc2N1CC(=O)NC(=O)NCc1ccco1 (centres undefined)	441	-2.6% (inactive)	9.8% (inactive)	91.7	2.3% (inactive)	109	-0.436 (inactive)	-9.5e-06 (inactive)	0.00524 (inactive)	inactive	16.6% (inactive)	19% (inactive)
CC1(C)C(c2cccs2)=[N+]([O-])C2(CCCCC/C2=N\O)N1O (centres undefined)	423	0.5% (inactive)	5.7% (inactive)	91.7	-97.1% (inactive)	112	-0.46 (inactive)	-4.9e-05 (inactive)	0.00609 (inactive)	inactive	15.7% (inactive)	15.3% (inactive)
C=CCN(CC=C)C(=O)Nc1cc(Cl)ccc1OC	373	0.5% (inactive)	-7.2% (inactive)	103	-87.7% (inactive)	111	-0.402 (inactive)	-3.2e-05 (inactive)	0.0044 (inactive)	inactive	4.56% (inactive)	-3.97% (inactive)
COCCNC(=O)NC(=O)COC(=O)Cc1ccc2c(c1)OCCO2	376	5.1% (inactive)	-11.9% (inactive)	109	-127% (inactive)	110	-0.418 (inactive)	-6.4e-05 (inactive)	0.00538 (inactive)	inactive	17% (inactive)	16.3% (inactive)
CN1C(=O)c2oc3ccccc3c(=O)c2C1c1ccccn1 (centres undefined)	404	5.4% (inactive)	-16.4% (inactive)	106	-28.5% (inactive)	87.5	-0.437 (inactive)	-4.2e-05 (inactive)	0.00452 (inactive)	inactive	18% (inactive)	12% (inactive)
COc1ccc(CN(C(=O)CN2C(=O)COc3ccccc32)C2CCCC2)c(OC)c1	658	-3.5% (inactive)	-4.6% (inactive)	102	4.9% (inactive)	104	-0.435 (inactive)	-6.2e-05 (inactive)	0.00491 (inactive)	inactive	21.9% (inactive)	26.4% (inactive)
